Test results from ChEMBL document CHEMBL6087468, “TKK130 is a 3-Hydroxy-Propanamidine (HPA) with Potent Antimalarial In Vivo Activity and a High Barrier to Resistance” (J Med Chem, 2025).
Activity calls are given as the source filed them. The rule behind the calls is not given here.

What was measured:
[1] = Unbound drug concentration in plasma (unknown origin) at 25 ng/ml measured after 24 hrs by dilution method; format: ADME, cell-free
Procedure, shortened: (§1)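 Equilibrium dialysis with donor plasma diluted 1:10 or 1:20 in 0.9% saline, spiked at 25 ng/mL, against 0.9% saline acceptor for 24 h at 37 °C. Concentrations by LC–MS/MS against diluted-plasma calibration curves; unbound fraction (acceptor/donor) back-calculated to undiluted plasma; triplicate; itraconazole reference.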

[2] = Plasma stability at 37 °C measured as remaining drug at 4 hrs sampled in triplicate (concentration 25 ng/mL 2 (TKK130)); format: ADME, cell-free; settings: human, at 25 ng/mL, read-out: Stability
Procedure, shortened: (§2)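 Fresh EDTA human plasma warmed to 37 °C, spiked to 25 ng/mL (0.5% methanol final), split into three fractions, shaken at 37 °C. Samples at 0, 2, 4, 6, 24, 48 h precipitated with ice-cold acetonitrile containing internal standard; LC–MS/MS. Recovery = analyte/IS area ratio relative to 0 h; triplicate.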

[3] = AUC (0 to t) in mouse infected with Plasmodium berghei at 30 mg/kg, po; format: ADME, organism-based; settings: in vivo
Procedure, shortened: (§3)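 Single oral dose to P. berghei-infected mice, 2 mice per dose group. Blood sampled at 1, 4 and 24 h post-dose as dried blood spots, plus a blank "0 h" reading. Spots diluted 1:5 (3, 10 mg/kg) or 1:10 (30 mg/kg), then quantified by LC–MS/MS against a whole-blood calibration of 1.56–800 ng/mL with QCs at three levels.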

Plasmodium falciparum [4] = assay: Antimalarial activity against Plasmodium falciparum Dd2 ELQ300 harboring PfcytB-mutant infected in human erythrocytes assessed as inhibition of parasite growth measured after 72 hrs incubation by [3H]hypoxanthine incorporation assay; format: functional, organism-based; settings: Dd2 ELQ300, Erythrocyte
Procedure, shortened: (§4)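 Dd2 parent line, and mutants made from it by gene editing or drug selection. Growth inhibition measured by the 72 h [3H]hypoxanthine incorporation assay at Swiss TPH. Values are means of 2 independent biological replicates.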

Plasmodium falciparum [5] = assay: Induction of resistance development in Plasmodium falciparum Dd2 Pol delta at 2 x 10^9 initial inoculum per flask at 9 nM measured on day 4 by single-step selection assay; format: functional, organism-based
Plasmodium falciparum [6] = assay: Antimalarial activity against multidrug-resistant Plasmodium falciparum Dd2 harboring pfcrt, pfmdr1, pfdhfr, pfdhps mutated loci assessed as inhibition of parasite growth incubated for 48 hrs by [3H]hypoxanthine incorporation assay; format: functional, organism-based
[7] = Microsomal binding in human liver microsomes assessed as unbound fraction […] by Equilibrium dialysis; format: ADME, Microsome
Procedure, shortened: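 Equilibrium dialysis across 6 kDa regenerated cellulose membrane: donor 1 μM analyte in 0.5 mg/mL pooled HLMs in 0.1 M potassium phosphate buffer, acceptor 0.9% saline, 24 h at 37 °C. Donor diluted 1:20 in 4% BSA, acetonitrile precipitation, LC–MS/MS against matrix calibration curves; fraction bound from volume-corrected equation, unbound = 1 − bound; triplicate.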

Plasmodium falciparum [8] = assay: (§5) Antimalarial activity against chloroquine, sulfadoxine, and pyrimethamine-resistant Plasmodium falciparum Dd2 infected in erythrocyte assessed as reduction in number of viable parasites at 10 times IC50 concentration treated for 24 hrs followed by allowed to recover in drug-free medium for 28 days by HRP2-ELISA analysis; format: functional, organism-based
Plasmodium falciparum [9] = assay: Induction of resistance development in Plasmodium falciparum Dd2 Pol delta at 2 x 10^7 initial inoculum per flask measured on day 16 by single-step selection assay; format: functional, organism-based
Plasmodium berghei [10] = assay: In vivo antiplasmodial activity against Plasmodium berghei infected mouse model assessed as curation rate at 3 mg/kg, po treated 4 times measured at 96 hrs post infection by fluorescence-activated cell sorting (FACS) analysis; format: functional
[11] = Tmax in mouse infected with Plasmodium berghei at 3 mg/kg, po; format: ADME, organism-based; settings: in vivo
Procedure, shortened: (§6)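 Infected mice (n = 2 per dose) given a single oral dose of 3, 10 or 30 mg/kg; blood sampled as dried blood spots at 1, 4 and 24 h post-dose, diluted before LC–MS analysis against whole-blood dried-spot calibration (1.56–800 ng/mL) with QCs; tmax from concentration–time profiles.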

[12] = target: Voltage-gated inwardly rectifying potassium channel KCNH2 (Homo sapiens, UniProt Q12809); assay: Inhibition of hERG by fluorescence polarization assay; format: toxicity
Plasmodium falciparum [13] = assay: as §5, with “120” for “24”; format: functional, organism-based
Plasmodium falciparum [14] = assay: Antimalarial activity against Plasmodium falciparum Dd2 DDD107498 harboring PfeEF2 mutant infected in human erythrocytes assessed as inhibition of parasite growth measured after 72 hrs incubation by [3H]hypoxanthine incorporation assay; format: functional, organism-based; settings: Dd2 DDD107498, Erythrocyte; procedure, shortened: as §4
[15] = Plasma protein binding in plasma (unknown origin) at 25 ng/ml measured after 24 hrs by dilution method; format: ADME, cell-free; procedure, shortened: as §1
Plasmodium berghei [16] = assay: In vivo antiplasmodial activity against Plasmodium berghei infected mouse model assessed as curation rate at 10 mg/kg, po treated 4 times measured at 96 hrs post infection by fluorescence-activated cell sorting (FACS) analysis; format: functional
[17] = AUC (0 to t) in mouse infected with Plasmodium berghei at 3 mg/kg, po; format: ADME, organism-based; settings: in vivo; procedure, shortened: as §3
Plasmodium falciparum [18] = assay: Antimalarial activity against chloroquine-sensitive Plasmodium falciparum 3D7 infected in erythrocytes measured after 3 days by HRP2-ELISA analysis; format: functional, organism-based; settings: 3D7, Erythrocyte, 72 h
Plasmodium falciparum [19] = assay: Antimalarial activity against chloroquine, sulfadoxine, and pyrimethamine-resistant Plasmodium falciparum Dd2 infected in erythrocytes measured after 3 days by HRP2-ELISA analysis; format: functional, organism-based; settings: Dd2, Erythrocyte, 72 h
[20] = Cmax in mouse infected with Plasmodium berghei at 3 mg/kg, po; format: ADME, organism-based; settings: in vivo; procedure, shortened: as §3
Plasmodium berghei [21] = assay: In vivo antiplasmodial activity against Plasmodium berghei infected mouse model assessed as parasitemia suppression in blood at 10 mg/kg, po treated 4 times measured at 96 hrs post infection by fluorescence-activated cell sorting (FACS) analysis; format: functional
Plasmodium falciparum [22] = assay: Antimalarial activity against Plasmodium falciparum K1 infected in human erythrocytes assessed as inhibition of parasite growth measured after 48 hrs incubation by [3H]hypoxanthine incorporation assay; format: functional, organism-based; settings: K1, Erythrocyte
[23] = Plasma stability at 37 °C measured as remaining drug at 24 hrs sampled in triplicate (concentration 25 ng/mL 2 (TKK130)); format: ADME, cell-free; settings: human, at 25 ng/mL, read-out: Stability; procedure, shortened: as §2
Plasmodium falciparum [24] = assay: Induction of resistance development in Plasmodium falciparum Dd2 Pol delta at 2 x 10^7 initial inoculum per flask by single-step selection assay; format: functional, organism-based
Plasmodium berghei [25] = assay: In vivo antiplasmodial activity against Plasmodium berghei infected mouse model assessed as curation rate at 30 mg/kg, po treated 4 times measured at 96 hrs post infection by fluorescence-activated cell sorting (FACS) analysis; format: functional
[26] = Tmax in mouse infected with Plasmodium berghei at 30 mg/kg, po; format: ADME, organism-based; settings: in vivo; procedure, shortened: as §6
Plasmodium falciparum [27] = assay: Antimalarial activity against Plasmodium falciparum NF54 infected in human erythrocytes assessed as inhibition of parasite growth measured after 48 hrs incubation by [3H]hypoxanthine incorporation assay; format: functional, organism-based; settings: NF54, Erythrocyte
[28] = Chemical stability of the compound in aqueous buffer at pH 7.4; format: physicochemical
Procedure, shortened: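 Stability tested in aqueous phosphate buffer, pH 7.4, at room temperature over 24 h, n = 3.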

Plasmodium falciparum [29] = assay: Induction of resistance development in Plasmodium falciparum Dd2 Pol delta at 2 x 10^9 initial inoculum per flask at 9 nM measured 60 days of recovery time by single-step selection assay; format: functional, organism-based; settings: time 60.0 day

Voltage-gated inwardly rectifying potassium channel KCNH2, sequence (Q12809 whole entry): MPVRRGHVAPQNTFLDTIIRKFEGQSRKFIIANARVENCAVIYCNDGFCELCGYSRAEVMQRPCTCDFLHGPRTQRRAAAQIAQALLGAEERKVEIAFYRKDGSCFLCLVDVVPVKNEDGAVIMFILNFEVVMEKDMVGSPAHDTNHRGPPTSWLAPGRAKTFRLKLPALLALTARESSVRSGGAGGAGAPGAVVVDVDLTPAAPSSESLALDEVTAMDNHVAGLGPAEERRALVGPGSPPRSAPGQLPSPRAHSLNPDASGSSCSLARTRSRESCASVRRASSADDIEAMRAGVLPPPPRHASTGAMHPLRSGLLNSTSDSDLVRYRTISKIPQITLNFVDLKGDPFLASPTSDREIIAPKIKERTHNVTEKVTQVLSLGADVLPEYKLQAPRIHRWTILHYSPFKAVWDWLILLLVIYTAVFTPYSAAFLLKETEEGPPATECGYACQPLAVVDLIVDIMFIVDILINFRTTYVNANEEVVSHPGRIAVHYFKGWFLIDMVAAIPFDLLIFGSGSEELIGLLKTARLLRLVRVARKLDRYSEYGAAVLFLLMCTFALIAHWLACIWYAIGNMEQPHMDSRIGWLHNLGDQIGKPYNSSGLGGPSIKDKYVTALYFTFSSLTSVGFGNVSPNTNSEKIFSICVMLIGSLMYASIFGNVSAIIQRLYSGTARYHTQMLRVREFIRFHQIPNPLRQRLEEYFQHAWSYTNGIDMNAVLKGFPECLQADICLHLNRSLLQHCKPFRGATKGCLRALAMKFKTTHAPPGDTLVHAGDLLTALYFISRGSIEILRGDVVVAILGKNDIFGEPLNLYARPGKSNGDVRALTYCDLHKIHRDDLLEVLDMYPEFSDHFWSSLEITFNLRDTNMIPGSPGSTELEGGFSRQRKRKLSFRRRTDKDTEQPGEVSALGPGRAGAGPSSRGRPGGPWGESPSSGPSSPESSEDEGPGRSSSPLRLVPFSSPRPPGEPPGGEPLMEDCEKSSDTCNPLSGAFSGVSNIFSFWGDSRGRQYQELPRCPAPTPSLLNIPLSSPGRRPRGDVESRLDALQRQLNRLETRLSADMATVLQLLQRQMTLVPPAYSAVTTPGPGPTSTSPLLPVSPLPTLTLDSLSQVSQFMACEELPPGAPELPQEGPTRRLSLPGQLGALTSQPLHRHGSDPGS

For `Cl.N=C(CC(O)c1cc2c(F)cc(F)cc2c2cc(C(F)(F)F)ccc12)Nc1ccc(F)cc1` (centres undefined), the “Cp(f)” value [1] was 0.4%, the remaining at 4 h, 25 ng/mL [2] was 89.1% and the AUC(0-t) [3] was 40900 ng·h/mL. The IC50 (Plasmodium falciparum [4]) was 0.014 µM, the Activity (Plasmodium falciparum [5]) was “Active; No Subsequent Parasite Growth Observed” and the IC50 (Plasmodium falciparum [6]) was 0.172 µM. For the same compound, the Activity [7] was 2.6%, the Activity (Plasmodium falciparum [8]) was “Active; Compound Exhibited Fast-Acting Than Dihydroartemisinin” and the Activity (Plasmodium falciparum [9]) was “inactive”. The Activity (Plasmodium berghei [10]) was 0%, the Tmax [11] was 4 h and the IC50 [12] was 0.3 µM. For the same compound, the Activity (Plasmodium falciparum [13]) was “Active”, the IC50 (Plasmodium falciparum [14]) was 0.016 µM and the fraction unbound at 24 h, 25 ng/ml [15] was 0.004. For the same compound, the Activity (Plasmodium berghei [16]) was 33%, the AUC(0-t) [17] was 3770 ng·h/mL and the IC50 (Plasmodium falciparum [18]) was 0.002 µM. The IC50 (Plasmodium falciparum [19]) was 0.003 µM, the Cmax [20] was 216 ng/mL and the Activity (Plasmodium berghei [21]) was 99.9%. The IC50 (Plasmodium falciparum [22]) was 0.003 µM, the remaining at 24 h, 25 ng/mL [23] was 76.4% and the Activity (Plasmodium falciparum [24]) was “Active; No Resistant Parasites Generated”. For the same compound, the Activity (Plasmodium berghei [25]) was 100%, the Tmax [26] was 4 h and the IC50 (Plasmodium falciparum [27]) was 0.011 µM. For the same compound, the Stability [28] was greater than 90% and the Activity (Plasmodium falciparum [29]) was “Active; No Subsequent Parasite Growth Observed”.
